Reference: ChEMBL document CHEMBL2086245, “Micelles catalyzed chemo- and regio-selective one pot and one step synthesis of 2,3,5,6-tetrakis(alkyl and arylsulfanyl)-1,4-benzoquinones and 2,5-diaminosubstituted-1,4-benzoquinones "In-Water" and their biological evaluation as antibacterial and antifungal agents” (Eur J Med Chem, 2012)
In brackets after ≈: the same amount, converted by molar mass.

What was measured:
Type in all cases: functional
[1] = tested on: Trichophyton mentagrophytes; experiment: Antifungal activity against Trichophyton mentagrophytes after 96 hrs by broth microdilution method
In short: (§1)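 NCCLS broth microdilution in MOPS-buffered RPMI 1640, 96-well plates. Inoculum 1-5 × 10^3 cells/mL, moist chamber, 35 °C. Absorbance at 492 nm read at 48 h (C. albicans, C. parapsilosis), 72 h (C. neoformans, S. schenckii, A. fumigatus) or 96 h (T. mentagrophytes). MIC defined as 90% growth inhibition versus growth control.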

Pseudomonas aeruginosa = experiment: Antibacterial activity against Pseudomonas aeruginosa ATCC BAA-427 after 24 hrs by broth microdilution method
In short: (§2)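 NCCLS broth microdilution in Mueller-Hinton broth, 96-well plates. Initial inoculum 1-5 × 10^3 cells/mL. Incubated in a moist chamber at 35 °C for 24 h, then absorbance read at 492 nm. MIC taken as the concentration giving 90% growth inhibition relative to the growth control.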

Sporothrix schenckii = experiment: Antifungal activity against Sporothrix schenckii after 72 hrs by broth microdilution method; in short: as §1
Aspergillus fumigatus = experiment: Antifungal activity against Aspergillus fumigatus after 72 hrs by broth microdilution method; in short: as §1
Klebsiella pneumoniae = experiment: Antibacterial activity against Klebsiella pneumoniae ATCC 27736 after 24 hrs by broth microdilution method; in short: as §2
Staphylococcus aureus = experiment: Antibacterial activity against Staphylococcus aureus ATCC 25923 after 24 hrs by broth microdilution method; in short: as §2
Candida parapsilosis = experiment: Antifungal activity against Candida parapsilosis ATCC 22019 after 48 hrs by broth microdilution method; conditions: Lodderomyces parapsilosis, ATCC 22019, 48 h; in short: as §1
Cryptococcus neoformans = experiment: Antifungal activity against Cryptococcus neoformans after 72 hrs by broth microdilution method; in short: as §1
Candida albicans = experiment: Antifungal activity against Candida albicans after 48 hrs by broth microdilution method; in short: as §1
Escherichia coli = experiment: Antibacterial activity against Escherichia coli ATCC 9637 after 24 hrs by broth microdilution method; in short: as §2

| Molecule | MIC [1] | MIC (Pseudomonas aeruginosa; ATCC BAA-427, 24 h) | MIC (Sporothrix schenckii) | MIC (Aspergillus fumigatus) | MIC (Klebsiella pneumoniae; ATCC 27736, 24 h) | MIC (Staphylococcus aureus; ATCC 25923, 24 h) | MIC (Candida parapsilosis) | MIC (Cryptococcus neoformans) | MIC (Candida albicans) | MIC (Escherichia coli; ATCC 9637, 24 h) | MIC (Pseudomonas aeruginosa) | MIC (Klebsiella pneumoniae) | MIC (Staphylococcus aureus) | MIC (Escherichia coli) |
| --- | --- | --- | --- | --- | --- | --- | --- | --- | --- | --- | --- | --- | --- | --- |
| CCOC(=O)CC(SC1=C(SC(CC(=O)OCC)C(=O)OCC)C(=O)C(SC(CC(=O)OCC)C(=O)OCC)=C(SC(CC(=O)OCC)C(=O)OCC)C1=O)C(=O)OCC (stereo unspecified) | 50 µg/mL (≈ 54 µM) | > 50 µg/mL | > 50 µg/mL | > 50 µg/mL | > 50 µg/mL | > 50 µg/mL | 25 µg/mL (≈ 27 µM) | 50 µg/mL (≈ 54 µM) | 25 µg/mL (≈ 27 µM) | > 50 µg/mL | – | – | – | – |
| GENTAMICIN | – | – | – | – | – | – | – | – | – | – | 0.39 µg/mL | 1.56 µg/mL | 1.56 µg/mL | 1.56 µg/mL |
| O=C1C(Cl)=C(N2CCCCC2)C(=O)C(Cl)=C1N1CCCCC1 | 12.5 µg/mL (≈ 36.4 µM) | > 50 µg/mL | 25 µg/mL (≈ 72.8 µM) | > 50 µg/mL | > 50 µg/mL | > 50 µg/mL | 25 µg/mL (≈ 72.8 µM) | 25 µg/mL (≈ 72.8 µM) | 25 µg/mL (≈ 72.8 µM) | > 50 µg/mL | – | – | – | – |
| Clc1ccccc1C(c1ccccc1)(c1ccccc1)n1ccnc1 [CLOTRIMAZOLE] | 2 µg/mL (≈ 5.8 µM) | – | 4 µg/mL (≈ 11.6 µM) | 8 µg/mL (≈ 23.2 µM) | – | – | 1 µg/mL (≈ 2.9 µM) | 0.25 µg/mL (≈ 0.725 µM) | 0.25 µg/mL (≈ 0.725 µM) | – | – | – | – | – |
| CC1(C)S[C@@H]2[C@H](NC(=O)[C@H](N)c3ccccc3)C(=O)N2[C@H]1C(=O)O [AMPICILLIN] | – | > 50 µg/mL | – | – | > 50 µg/mL | 12.5 µg/mL (≈ 35.8 µM) | – | – | – | 12.5 µg/mL (≈ 35.8 µM) | – | – | – | – |
| O=C1C=C(Sc2ccccc2)C(=O)C=C1Sc1ccccc1 | 50 µg/mL (≈ 154 µM) | > 50 µg/mL | 50 µg/mL (≈ 154 µM) | > 50 µg/mL | > 50 µg/mL | > 50 µg/mL | 50 µg/mL (≈ 154 µM) | 25 µg/mL (≈ 77.1 µM) | 25 µg/mL (≈ 77.1 µM) | > 50 µg/mL | – | – | – | – |
| Nc1nc(=O)[nH]cc1F [FLUCYTOSINE] | > 32 µg/mL | – | > 32 µg/mL | > 32 µg/mL | – | – | 0.13 µg/mL (≈ 1.01 µM) | 0.13 µg/mL (≈ 1.01 µM) | 0.25 µg/mL (≈ 1.94 µM) | – | – | – | – | – |
| Cc1ccc(SC2=C(O)C(=O)C(Sc3ccc(C)cc3)=C(Sc3ccc(C)cc3)C2=O)cc1 | 50 µg/mL (≈ 102 µM) | > 50 µg/mL | > 50 µg/mL | > 50 µg/mL | > 50 µg/mL | > 50 µg/mL | 25 µg/mL (≈ 51 µM) | 25 µg/mL (≈ 51 µM) | 12.5 µg/mL (≈ 25.5 µM) | > 50 µg/mL | – | – | – | – |
| Cc1ccc(SC2=C(Cl)C(=O)C(Sc3ccc(C)cc3)=C(Cl)C2=O)cc1 | 50 µg/mL (≈ 119 µM) | > 50 µg/mL | 50 µg/mL (≈ 119 µM) | > 50 µg/mL | > 50 µg/mL | 50 µg/mL (≈ 119 µM) | 25 µg/mL (≈ 59.3 µM) | 25 µg/mL (≈ 59.3 µM) | 25 µg/mL (≈ 59.3 µM) | > 50 µg/mL | – | – | – | – |
| O=C1C(Sc2ccccc2)=C(Sc2ccccc2)C(=O)C(Sc2ccccc2)=C1Sc1ccccc1 | 0.78 µg/mL (≈ 1.44 µM) | > 50 µg/mL | 1.56 µg/mL (≈ 2.88 µM) | 50 µg/mL (≈ 92.5 µM) | > 50 µg/mL | > 50 µg/mL | 6.25 µg/mL (≈ 11.6 µM) | 12.5 µg/mL (≈ 23.1 µM) | 12.5 µg/mL (≈ 23.1 µM) | > 50 µg/mL | – | – | – | – |
| O=C1C(Cl)=C(Sc2ccccc2)C(=O)C(Sc2ccccc2)=C1Sc1ccccc1 | 50 µg/mL (≈ 107 µM) | > 50 µg/mL | 50 µg/mL (≈ 107 µM) | > 50 µg/mL | > 50 µg/mL | 50 µg/mL (≈ 107 µM) | 25 µg/mL (≈ 53.5 µM) | 25 µg/mL (≈ 53.5 µM) | 25 µg/mL (≈ 53.5 µM) | > 50 µg/mL | – | – | – | – |
| O=C1C(Cl)=C(N2CCCC2)C(=O)C(Cl)=C1N1CCCC1 | 50 µg/mL (≈ 159 µM) | > 50 µg/mL | > 50 µg/mL | > 50 µg/mL | > 50 µg/mL | > 50 µg/mL | 50 µg/mL (≈ 159 µM) | 25 µg/mL (≈ 79.3 µM) | 25 µg/mL (≈ 79.3 µM) | > 50 µg/mL | – | – | – | – |
| OC(Cn1cncn1)(Cn1cncn1)c1ccc(F)cc1F [FLUCONAZOLE] | 16 µg/mL (≈ 52.2 µM) | – | 4 µg/mL (≈ 13.1 µM) | > 32 µg/mL | – | – | 0.5 µg/mL (≈ 1.63 µM) | 2 µg/mL (≈ 6.53 µM) | 1 µg/mL (≈ 3.27 µM) | – | – | – | – | – |
| O=C1C(Cl)=C(Sc2cccc3ccccc23)C(=O)C(Cl)=C1Sc1cccc2ccccc12 | 50 µg/mL (≈ 101 µM) | > 50 µg/mL | 50 µg/mL (≈ 101 µM) | > 50 µg/mL | > 50 µg/mL | 25 µg/mL (≈ 50.7 µM) | 12.5 µg/mL (≈ 25.3 µM) | 25 µg/mL (≈ 50.7 µM) | 25 µg/mL (≈ 50.7 µM) | > 50 µg/mL | – | – | – | – |
| O=C1C(O)=C(Sc2cccc3ccccc23)C(=O)C(Sc2cccc3ccccc23)=C1Sc1cccc2ccccc12 | 50 µg/mL (≈ 83.5 µM) | > 50 µg/mL | > 50 µg/mL | > 50 µg/mL | > 50 µg/mL | > 50 µg/mL | 25 µg/mL (≈ 41.8 µM) | 25 µg/mL (≈ 41.8 µM) | 25 µg/mL (≈ 41.8 µM) | > 50 µg/mL | – | – | – | – |
| O=C1C(Cl)=C(N2CCOCC2)C(=O)C(Cl)=C1N1CCOCC1 | 6.25 µg/mL (≈ 18 µM) | > 50 µg/mL | 12.5 µg/mL (≈ 36 µM) | > 50 µg/mL | > 50 µg/mL | 25 µg/mL (≈ 72 µM) | 12.5 µg/mL (≈ 36 µM) | 12.5 µg/mL (≈ 36 µM) | 12.5 µg/mL (≈ 36 µM) | > 50 µg/mL | – | – | – | – |
| Cc1ccc(SC2=C(Sc3ccc(C)cc3)C(=O)C(Sc3ccc(C)cc3)=C(Sc3ccc(C)cc3)C2=O)cc1 | > 50 µg/mL | > 50 µg/mL | 50 µg/mL (≈ 83.8 µM) | > 50 µg/mL | > 50 µg/mL | > 50 µg/mL | 25 µg/mL (≈ 41.9 µM) | > 50 µg/mL | 25 µg/mL (≈ 41.9 µM) | > 50 µg/mL | – | – | – | – |
| CCOC(=O)CSC1=C(SCC(=O)OCC)C(=O)C(SCC(=O)OCC)=C(SCC(=O)OCC)C1=O | 50 µg/mL (≈ 86.1 µM) | > 50 µg/mL | > 50 µg/mL | > 50 µg/mL | > 50 µg/mL | 50 µg/mL (≈ 86.1 µM) | 25 µg/mL (≈ 43 µM) | 50 µg/mL (≈ 86.1 µM) | 25 µg/mL (≈ 43 µM) | > 50 µg/mL | – | – | – | – |
| O=C1C(Cl)=C(Sc2cccc3ccccc23)C(=O)C(Sc2cccc3ccccc23)=C1Sc1cccc2ccccc12 | 50 µg/mL (≈ 81 µM) | > 50 µg/mL | 50 µg/mL (≈ 81 µM) | > 50 µg/mL | > 50 µg/mL | 12.5 µg/mL (≈ 20.3 µM) | 12.5 µg/mL (≈ 20.3 µM) | 25 µg/mL (≈ 40.5 µM) | 25 µg/mL (≈ 40.5 µM) | > 50 µg/mL | – | – | – | – |
| O=C1C(Cl)=C(Sc2ccccc2)C(=O)C(Cl)=C1Sc1ccccc1 | 50 µg/mL (≈ 127 µM) | > 50 µg/mL | 50 µg/mL (≈ 127 µM) | > 50 µg/mL | > 50 µg/mL | 50 µg/mL (≈ 127 µM) | 25 µg/mL (≈ 63.6 µM) | 25 µg/mL (≈ 63.6 µM) | 25 µg/mL (≈ 63.6 µM) | > 50 µg/mL | – | – | – | – |
| O=C1C(O)=C(Sc2ccccc2)C(=O)C(Sc2ccccc2)=C1Sc1ccccc1 | 50 µg/mL (≈ 111 µM) | > 50 µg/mL | 50 µg/mL (≈ 111 µM) | > 50 µg/mL | > 50 µg/mL | > 50 µg/mL | 12.5 µg/mL (≈ 27.9 µM) | 12.5 µg/mL (≈ 27.9 µM) | 12.5 µg/mL (≈ 27.9 µM) | > 50 µg/mL | – | – | – | – |
